Assay results: PMC8413131 (Oncogene, 2021)

Tests used:
CWR22Rv1 cells = test: Cell growth assay; format: cell-based; conditions: for cell growth, 3 days: CWR22Rv1, FBS, 5 μM Abi, 20 μM Enza, 20 μM Apal, 0.25-1.0 μM ARVibs, Fig.4A-4B
C4-2B MDVR cells = test: Cell growth assay; format: cell-based; conditions: for cell growth, 3 days: FBS, 5 μM Abi, 20 μM Enza, 20 μM Apal, 0.25-1.0 μM ARVibs, Fig.4A-4B
[1] = tested on: AR-V7 and AR mutants (T878A, K581R, V716M, L702H); test: PSA luciferase reporter, AR-V7 and AR mutants in 293 cells; format: cell-based; conditions: FBS conditions, 16 hours, Fig.2G
Procedure, shortened: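 293 cells in FBS medium transfected with vector, AR-V7 or mutant AR (T878A, K581R, L702H, V716M) plus a PSA promoter–luciferase plasmid. Then exposed to anti-androgens or test compound for 16 h before luciferase read-out. Mean ± SD of three independent experiments.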

VCaP xenografts = test: Relapsed VCaP tumor model, combination with Enza; format: in vivo, mice; conditions: relapsed VCaP tumors
wild-type AR (WT-AR) = test: PSA luciferase reporter, WT-AR in 293 cells; format: cell-based; conditions: FBS conditions, 16 hours, Fig.2G
LuCaP 35CR xenografts = test: LuCaP35CR PDX model, oral administration; format: in vivo, mice; conditions: 150 mg/Kg p.o.
CWR22Rv1 xenografts = test: CWR22Rv1 tumor xenografts in SCID mice; format: in vivo; conditions: 25 mg/Kg i.p., Supplementary Fig.6B
Procedure, shortened: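 C.B17 SCID males, 4–5 weeks old, given 3 million CWR22Rv1 cells mixed 1:1 with matrigel s.c. in flank. Randomized at 50–100 mm3 tumor volume. Test compound 25 mg/kg i.p. vs vehicle (15% Cremophor EL, 82.5% PBS, 2.5% DMSO, i.p.). Calipers twice weekly; volume = L×W×W×0.52. Tumors, liver and kidney harvested and weighed after 3 weeks; liver and kidney H&E stained.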

[2] = ref [20], [21]; cited from earlier work
AR = test: Western blot of AR expression in CWR22Rv1 cells; format: cell-based; conditions: 1 μM, 16 hours

Structure (SMILES): C[C@]12CC[C@H](O)CC1=CC[C@@H]1[C@@H]2CC[C@]2(C)C(c3cccnc3)=CC[C@@H]12 [Abi, abiraterone]
- cell growth, 3 days (CWR22Rv1 cells): resistant
- cell growth, 3 days (C4-2B MDVR cells): resistant

Structure (SMILES): CNC(=O)c1ccc(N2C(=S)N(c3cnc(C#N)c(C(F)(F)F)c3)C(=O)C23CCC3)cc1F [Apal, apalutamide]
- transcriptional activity mediated by AR-V7 and AR mutants [1]: could not suppress
- cell growth, 3 days (CWR22Rv1 cells): resistant
- cell growth, 3 days (C4-2B MDVR cells): resistant

Structure (SMILES): CNC(=O)c1ccc(N2C(=S)N(c3ccc(C#N)c(C(F)(F)F)c3)C(=O)C2(C)C)cc1F [Enza, enzalutamide]
- transcriptional activity mediated by AR-V7 and AR mutants [1]: could not suppress
- cell growth, 3 days (CWR22Rv1 cells): resistant
- tumor PSA expression (mouse serum), single treatment (VCaP xenografts; Fig.6F): slightly, but insignificantly, suppressed
- tumor growth, single treatment (VCaP xenografts; Enza 20 mg/Kg p.o., ARVib-7 75 mg/Kg orally, Fig.6C-6E): insignificantly inhibited
- cell growth, 3 days (C4-2B MDVR cells): resistant

Structure (SMILES): CC(O)(CS(=O)(=O)c1ccc(F)cc1)C(=O)Nc1ccc(C#N)c(C(F)(F)F)c1 (centres unmarked) [bicalutamide]
- transcriptional activity mediated by AR-V7 and AR mutants [1]: could not suppress
- WT-AR transcriptional activity (wild-type AR (WT-AR)): suppress

Structure (SMILES): O=C(Nc1ccc([N+](=O)[O-])cc1Cl)c1cc(Cl)ccc1O [niclosamide]
- suppression of tumor growth / tumor volume compared to vehicle control (LuCaP 35CR xenografts; Fig.5C): 50%
- tumor PSA expression (mouse serum) (LuCaP 35CR xenografts; Fig.5F): slightly suppressed
- mouse body weight (CWR22Rv1 xenografts): did not affect
- enhancement of Enza treatment (cell growth) (CWR22Rv1 cells; CWR22Rv1, 0.5 μM with 20 μM Enza, 3 days, Fig.6A): profoundly enhanced
- bioavailability [2]: ~ 10%
- inhibition of AR expression (AR; dose series, Fig.1C left): 84.42%
- inhibition of AR expression (AR; western blot, Fig.1B): 89.73%
- enhancement of Enza treatment (cell growth) (C4-2B MDVR cells; 0.25 μM with 20 μM Enza, 3 days, Supplementary Fig.6E): profoundly enhanced
